The full list was thinned out, with hits kept by preference.
AP complement = orthogonal test for alternative complement pathway inhibitors; AID 1235; Human serum alternative complement pathway, LPS-coated ELISA, C3 deposition; tested in compound mixtures; inhibition, % at 5 µM; hit rate 0.08% among 62,000;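 active = inhibition above 30% in each of the two pooled mixtures holding the compound, so the lower value exceeds 30%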;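 note: 0% = serum in Mg-EGTA without compound and 100% = EDTA serum blank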
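Test system – human serum alternative complement pathway, C3 deposition on LPS-coated wells · Buffer or medium – diluted human serum in Mg2+-EGTA GVB++ · Compound dosing – 5 µM each compound, pools of ten, 50 µM per pool · Schedule – 1 h serum-compound exposure at 37 °C · Measured by – Anti-C3 ELISA, OD 450 nm · Read-out basis – percent inhibition of C3 deposition onto LPS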
MMP13 inh = blocks human MMP13 activity | P45452 | MMP-13 fTHP FRET cleavage, Mca fluorescence | inhibition, % at 4 µM | hit rate 0.07% among 65,000 | AID 570;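 active = inhibition above the mean of compound-free control plate wells plus 3 SD, cut at about 14% in these data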;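 note: 0% = DMSO wells and 100% = wells with reference MMP-13 inhibitor after basal subtraction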
D1 mod = allosteric modulators of human D1 dopamine receptor; P21728; B-score at 10 µM; hit rate 5.9% among 58,000; AID 641; HEK293 D1, CRE-luciferase, dopamine EC30 potentiation; actives deviate in either direction;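 active = luminescence count or its row- and column-corrected plate score outside the 99.7% band of the plate's sample wells, on either side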
Target sequence (P21728 whole entry, looked up): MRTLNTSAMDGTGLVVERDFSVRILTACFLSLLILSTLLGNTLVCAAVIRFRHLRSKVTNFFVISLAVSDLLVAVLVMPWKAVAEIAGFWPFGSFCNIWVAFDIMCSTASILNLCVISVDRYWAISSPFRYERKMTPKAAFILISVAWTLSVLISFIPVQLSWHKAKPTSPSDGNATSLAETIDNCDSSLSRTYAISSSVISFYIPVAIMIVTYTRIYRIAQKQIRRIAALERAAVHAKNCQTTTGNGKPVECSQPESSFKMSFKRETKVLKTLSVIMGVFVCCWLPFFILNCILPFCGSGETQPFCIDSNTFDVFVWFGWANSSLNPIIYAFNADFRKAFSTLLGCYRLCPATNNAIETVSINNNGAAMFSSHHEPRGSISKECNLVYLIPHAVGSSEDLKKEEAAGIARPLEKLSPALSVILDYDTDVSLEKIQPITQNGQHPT
hDAT+cocaine = changed human dopamine transporter uptake under cocaine IC80; Q01959; LLC-PK1 hDAT cells, [14C]-dopamine uptake with cocaine IC80; actives deviate in either direction; B-score at 10 µM; hit rate 1.3% among 110,000; AID 449768;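 active = Z score or B-score, a plate-position-corrected score, falls beyond the plate's 99.7% confidence bounds, in either direction; inactive = both scores lie inside the 99.7% bounds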;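 note: scored against the spread of the other compound wells on the same plate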
Candida biofilm = kills Candida albicans biofilms; C. albicans biofilm + clotrimazole, Alamar Blue; AID 834; hit rate 0.14% among 85,000; inhibition, % at 6 µM;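 active = inhibition above 20%; inactive = inhibition below 20%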;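 note: preformed 24 hr biofilms exposed to compound for 48 hr; 0% = biofilm without compound and 100% = blank killed by clotrimazole plus chlorhexidine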
D1 mod confirm = D1 receptor (human) allosteric modulation, confirmed; hit rate 88% among 2,200; luminescence at 10 µM; shares compounds with D1 mod; HEK293 D1 CRE-luciferase, dopamine EC30 potentiation; stronger effect = higher value; AID 642;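 active = luminescence in either of two replicates above the same-plate mean plus 3 SD of the low-dose dopamine control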
D1 ag no DA = secondary test of D1 modulators: activity without dopamine; luminescence at 10 µM; HEK293 D1 CRE-luciferase, luminescence, no dopamine; stronger effect = higher value; AID 646; shares compounds with D1 mod; hit rate 0.8% among 1,900; in the data active = luminescence above about 3900
Isoprot counter = isoproterenol response counter-screen activity for D1 modulators. luminescence at 10 µM. shares compounds with D1 mod. hit rate 63% among 2,200. HEK293 D1 CRE-luciferase, isoproterenol EC30 counter-screen; stronger effect = higher value;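 active = luminescence in either replicate above plate mean of wells with a partly effective reference agonist dose plus 3 SD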;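 note: isoproterenol raises cAMP through native beta-adrenoceptor Gs so signal bypasses D1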
An asterisk follows results filed as active; i = inactive; nt = not tested or not shown.

SMILES | AP complement | MMP13 inh | D1 mod | hDAT+cocaine | Candida biofilm | D1 mod confirm | D1 ag no DA | Isoprot counter
CC(=O)Nc1cc2c(cc1C(C)=O)OCCO2 | 4 | -2 | 0.55 | -0.37 | 2 | nt | nt | nt
Cc1noc(C)c1CSc1nnc(-c2cc(Cl)ccc2Cl)n1N | 15 | 3 | 9.5* | -0.58 | 4 | 25992* | 1756 | 5704*
CC(C)Nc1nc(NC(C)C)nc(N(C)C(N)=O)n1 | 14 | -2 | 7.7* | -0.1 | -4 | 17056* | 1584 | 3744*
CCOC(=O)c1sc(C)c2c1NC1(CCCCC1)NC2=O | 10 | -66 | 6.2* | 0.071 | 5 | 14036* | nt | 3196*
CCn1ncc([N+](=O)[O-])c1C(=O)N1CCCC1 | nt | nt | nt | -0.51 | nt | nt | nt | nt
COC(=O)c1cc2sc(Cl)cc2n1CC(=O)N1CCCc2ccccc21 | 18 | 0 | 5.5* | -1.1 | 9 | 9576* | 1504 | 2776
CCn1c(SCC(=O)O)nc2sc3c(c2c1=O)CCC3 | nt | -1 | 0.87 | 0.25 | 6 | nt | nt | nt
CCOC(=O)N1CCN(S(=O)(=O)c2ccc3c(c2)CCN3C(=O)C2CCC2)CC1 | 21 | 1 | 3.3* | 0.89 | 2 | 7472* | 1692 | 3316
CCOC(=O)C1CCN(c2c(NCCN3CCN(c4ccccc4)CC3)c(=O)c2=O)CC1 | 9 | 0 | -1.3 | -0.45 | 12 | nt | nt | nt
COc1cccc(N2CCN(Cc3nc(N)nc(N4CCCc5ccccc54)n3)CC2)c1 | 3 | -3 | 4.9* | 1.9 | 7 | 11368* | 1496 | 3376*
COCCN1C(=O)c2ccccc2C(C(=O)NCCN(C)C)C1c1ccc(F)cc1 (stereo unspecified) | 23 | 2 | -0.084 | -0.37 | 9 | nt | nt | nt
CC(=O)OCC[N+](C)(C)C | 18 | 0 | 6.2* | -0.29 | 11 | 6608* | 1464 | 3020*
CCCCCn1c(NCc2ccco2)nc2ccccc21 | 13 | -1 | 6.3* | 0.89 | 12 | 12176* | 1460 | 3280
NC(=O)c1cc2ccc(O)cc2oc1=Nc1ccccc1 | 14 | i | 5.1* | -0.83 | nt | 5036 | 1960 | 2508
CCOC(=O)c1c(C)c(C(=O)NCc2ccc3c(c2)OCO3)c(C)n1C | 10 | -2 | 4.3* | 0.11 | 8 | 5908* | 1544 | 2440
O=C(O)C[C@H]1c2cc(C(F)(F)F)ccc2S(=O)(=O)N1C1CCN(Cc2ccccc2)CC1 | nt | nt | nt | -0.38 | nt | nt | nt | nt
CCOc1ccc(-c2nnc3n2N=C(c2ccc(OC)cc2)CS3)cc1 | -2 | 6 | nt | -0.12 | 4 | nt | nt | nt
CCOc1ccc(-c2nnc(-c3ccco3)o2)cc1OCC | -10 | -106 | 15* | 1.1 | -8 | 17272* | 1612 | 4000*
COc1cc(NC(=O)c2cccs2)cc(OC)c1 | 2 | 3 | -0.045 | 0.29 | 6 | nt | nt | nt
CCc1c(C)c2c(C)nn(-c3ccccc3)c2[nH]c1=O | 7 | -8 | 3.2* | -0.12 | 0 | 7084* | 1748 | 3384*
CCN1CCN(Cc2nc3c(c(=O)n(C)c(=O)n3C)n2CCCc2ccccc2)CC1 | 16 | 7 | nt | nt | 3 | nt | nt | nt
COc1cc(-c2nc(-c3ccc(C)nc3OC)no2)cc(OC)c1OC | 5 | 1 | -0.12 | nt | 5 | nt | nt | nt
COCc1cc(C)nc2sc(C(=O)Nc3nccs3)c(N)c12 | 23 | -8 | 0.59 | 0.64 | 7 | nt | nt | nt
CCCCn1c(SCC(=O)c2ccccc2)nc2c1c(=O)[nH]c(=O)n2C | nt | 2 | 0.42 | -0.16 | 3 | nt | nt | nt
CCOC(=O)c1cc(C#N)c(N)nc1C | 19 | -18 | 4.6* | -0.67 | -1 | 8556* | nt | 3320*
SMILES | AP complement | MMP13 inh | D1 mod | hDAT+cocaine | Candida biofilm | D1 mod confirm | D1 ag no DA | Isoprot counter
O=C(NC1CC1)C1=C[C@@H](C2CCCCC2)C[C@@H](OCCCCO)O1 | nt | nt | nt | -0.093 | nt | nt | nt | nt
CCC(C)Nc1nc(OCC(F)(F)F)nc(OCC(F)(F)F)n1 (stereo unspecified) | 18 | 2 | -0.23 | -0.085 | nt | nt | nt | nt
CCOC(=O)c1c(NC(C)=O)sc2c1CCC(C=NCCCN(CC)CC)=C2Sc1ccccc1 | nt | nt | nt | 1.9 | 0 | nt | nt | nt
CCOc1ccc(NC(=O)C2CC=CCC2C(=O)O)cc1 (stereo unspecified) | 15 | -3 | 0.27 | -0.99 | nt | nt | nt | nt
CCOc1cc(NC(=S)NCC2CCCO2)c(OCC)cc1NC(=O)c1cccc(C)c1 (stereo unspecified) | nt | nt | nt | -2.3 | nt | nt | nt | nt
COC(=O)c1oc2ccc(Br)cc2c1-n1cccc1 | 8 | 1 | 8.3* | 0.013 | 8 | 6260* | 1564 | 3084*
Cc1nc(-c2coc3c(CN(C)C)c(O)ccc3c2=O)cs1 | nt | nt | nt | -0.039 | 8 | nt | nt | nt
c1ccc(N2CCN(c3nc(NCc4ccco4)c4ccccc4n3)CC2)cc1 | -2 | -15 | nt | -1.4 | nt | nt | nt | nt
CCOC(=O)c1cc(CN2CCOCC2)oc1-c1ccccc1 | 11 | -1 | 4* | -0.1 | 10 | 12300* | 1700 | 3124*
CC(C)CN1CN(S(=O)(=O)c2cccs2)c2nc3ccccc3nc21 | -10 | -27 | 11* | 0.6 | 4 | 18664* | 1708 | 3524*
COCCNC(=O)C1CC(c2ccc(C(F)(F)F)cc2)=NO1 (stereo unspecified) | nt | nt | nt | -0.71 | nt | nt | nt | nt
CN=C1CC(SC)=C1c1ccc(C)cc1 | nt | nt | nt | 0.38 | 2 | nt | nt | nt
N#Cc1c(-n2ccnc2)cccc1-n1ccnc1 | nt | nt | nt | -0.41 | nt | nt | nt | nt
CN(C)c1nc(N2CCCCC2)nc(N2CCCCC2)n1 | 21 | 7 | nt | nt | 8 | nt | nt | nt
COc1cc(C(=O)NC2CCCNC2)cc(OC)c1OC (stereo unspecified) | nt | nt | nt | 0.093 | nt | nt | nt | nt
CCOc1ccccc1NC(=O)CN(C)S(=O)(=O)c1cccc2nsnc12 | -2 | 9 | 4.7* | 0.38 | 3 | 6432* | 1328 | 3040
CCOC(=O)/C=C1\NC(C)(C)Cc2cc(OC)c(O)cc21 | 16 | 3 | 4* | -0.27 | 0 | 8420* | 1572 | 2916
CC1(C)CC(NC(=O)C23CCC(C)(C(=O)C2)C3(C)C)CC(C)(C)N1 (stereo unspecified) | 7 | 4 | -0.92 | -0.39 | 7 | nt | nt | nt
CC(=O)C1=C(C)NC(SCC(=O)c2ccc(F)cc2)=C(C#N)C1c1ccco1 (stereo unspecified) | 26 | -2 | 5.5* | 0.66 | nt | 3664* | 1712 | 2392
NC(=O)c1oc2ccccc2c1NC(=O)c1ccc(F)cc1 | 11 | -4 | 4.5* | 0.9 | nt | 7528* | 1648 | 2372
COc1ccc(CCNS(=O)(=O)c2ccccc2)cc1OC | 1 | 5 | 4.2* | 0.06 | 5 | 15812* | 2400 | 3432*
CC(Sc1nc(N(C)C)nc(N2CCOCC2)n1)C(=O)Nc1ccccc1 (stereo unspecified) | 11 | 4 | 4.8* | 0.42 | 6 | 9356* | 1600 | 3700*
Cc1sc2nc(SC(C)C)nc(N)c2c1C | 6 | 6 | 14* | 1.1 | nt | 13552* | 1624 | 3844*
